# Laboratory results from ChEMBL document CHEMBL1157317, “Vanillic acid glycoside and quinic acid derivatives from Gardeniae Fructus” (J Nat Prod, 2006).
# Experiments:
# [1] = Antioxidant activity assessed as superoxide anion scavenging activity by xanthine oxidase oxidation system relative to control; assay type: functional
# Method in brief: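 Superoxide produced by xanthine oxidase (1.4 × 10-8 units) with 0.1 mM xanthine in 40 mM sodium carbonate buffer pH 10.2 containing 0.1 mM EDTA, 50 µg/mL BSA and […]; 20 min at 25 °C, stopped with CuCl2. Formazan read at 560 nm; IC50 as concentration scavenging 50% of superoxide.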
# [2] = target: Human immunodeficiency virus type 1 integrase (Human immunodeficiency virus 1, UniProt Q7ZJM1); assay: Inhibition of HIV1 recombinant integrase expressed in Escherichia coli
# Chain of Human immunodeficiency virus type 1 integrase (Q7ZJM1 whole entry): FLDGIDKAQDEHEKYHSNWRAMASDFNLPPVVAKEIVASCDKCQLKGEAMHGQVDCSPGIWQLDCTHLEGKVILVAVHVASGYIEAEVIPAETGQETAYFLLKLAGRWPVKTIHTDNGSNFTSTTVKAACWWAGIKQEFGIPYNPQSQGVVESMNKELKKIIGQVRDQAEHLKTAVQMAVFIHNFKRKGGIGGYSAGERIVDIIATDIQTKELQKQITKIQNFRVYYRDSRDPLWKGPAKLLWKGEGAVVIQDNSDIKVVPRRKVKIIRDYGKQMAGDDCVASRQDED
# [3] = system: Radical scavenging activity; assay: Antioxidant activity assessed as DPPH free radical scavenging activity relative to control; assay type: functional
# Method in brief: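 Test samples in EtOH mixed with 100 µM ethanolic DPPH, incubated 30 min at 37 °C; absorbance read at 515 nm. Percent inhibition calculated against ethanol-treated control; IC50 taken as concentration scavenging 50% of DPPH radicals.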
# [4] = Antioxidant activity assessed as inhibition of 2,2'-azobis(2-amidinopropane)dihydrochloride-induced lipid peroxidation at 3.125 ug/ml by ferric thiocyanate system relative to control; assay type: functional
# Method in brief: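 Linoleic acid emulsified in Tween, peroxidation induced by AAPH; oxidation followed by ferric thiocyanate method.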
Compound,IC50 [1],IC50 [2],IC50 [3],inhibition [4]
O=C(/C=C/c1ccc(O)c(O)c1)O[C@H]1[C@H](O)C[C@](O)(C(=O)O)C[C@H]1OC(=O)/C=C/c1ccc(O)c(O)c1,3.3 µg/mL,10.5 µM,5.9 µg/mL,51.7%
O=C(/C=C/c1ccc(O)c(O)c1)O[C@@H]1C[C@](O)(C(=O)O)C[C@@H](OC(=O)/C=C/c2ccc(O)c(O)c2)[C@H]1O,2.9 µg/mL,11.4 µM,5.6 µg/mL,51.5%
CCOC(=O)[C@@]1(O)C[C@@H](OC(=O)/C=C/c2ccc(O)c(O)c2)[C@H](O)[C@H](OC(=O)/C=C/c2cc(OC)c(O)c(OC)c2)C1,2.7 µg/mL,80.5 µM,9.5 µg/mL,53.8%
CCOC(=O)[C@]1(O)C[C@@H](O)[C@@H](OC(=O)/C=C/c2cc(OC)c(O)c(OC)c2)[C@H](OC(=O)/C=C/c2ccc(O)c(O)c2)C1,2 µg/mL,73.9 µM,6.1 µg/mL,54.9%
COC(=O)[C@]1(O)C[C@@H](O)[C@@H](OC(=O)/C=C/c2cc(OC)c(O)c(OC)c2)[C@H](OC(=O)/C=C/c2ccc(O)c(O)c2)C1,1.8 µg/mL,33.8 µM,8.3 µg/mL,56%
COC(=O)[C@@]1(O)C[C@@H](OC(=O)/C=C/c2ccc(O)c(O)c2)[C@H](O)[C@H](OC(=O)/C=C/c2cc(OC)c(O)c(OC)c2)C1,2.2 µg/mL,41.1 µM,8.5 µg/mL,54.7%
COc1cc(C(=O)O)ccc1O[C@@H]1O[C@H](COC(=O)/C=C/c2cc(OC)c(O)c(OC)c2)[C@@H](O)[C@H](O)[C@H]1O,46.3 µg/mL,> 186 µM,22.7 µg/mL,38.4%
O=C1O[C@H]([C@@H](O)CO)C(O)=C1O [ASCORBIC ACID],> 50 µg/mL,–,5.5 µg/mL,44.1%
O=C(O)/C=C/c1ccc(O)c(O)c1 [CAFFEIC ACID],0.5 µg/mL,–,3.2 µg/mL,54.1%
CCOC(=O)[C@]1(O)C[C@@H](O)[C@@H](O)[C@H](OC(=O)/C=C/c2ccc(O)c(O)c2)C1 [ETHYL CHLOROGENATE],1 µg/mL,116 µM,7.1 µg/mL,51.1%
COC(=O)C1=CO[C@@H](O[C@@H]2O[C@H](CO)[C@@H](O)[C@H](O)[C@H]2O)[C@@H]2C(CO)=CC[C@H]12 [GENIPOSIDE],> 50 µg/mL,> 257 µM,> 50 µg/mL,2%
O=C(O)C1=CO[C@@H](O[C@@H]2O[C@H](CO)[C@@H](O)[C@H](O)[C@H]2O)[C@@H]2C(CO)=CC[C@H]12 [GENIPOSIDIC ACID],> 50 µg/mL,> 267 µM,> 50 µg/mL,4.8%
O=c1c(O[C@@H]2O[C@H](CO)[C@@H](O)[C@H](O)[C@H]2O)c(-c2ccc(O)c(O)c2)oc2cc(O)cc(O)c12 [ISOQUERCETIN],3.4 µg/mL,–,16.6 µg/mL,49.9%
O=C(O)c1ccc(O)c(O)c1 [PROTOCATECHUIC ACID],13 µg/mL,–,6.9 µg/mL,38.1%
O=c1c(O)c(-c2ccc(O)c(O)c2)oc2cc(O)cc(O)c12 [QUERCETIN],> 50 µg/mL,–,5.9 µg/mL,54.2%
Oc1ccc(/C=C/c2cc(O)cc(O)c2)cc1 [RESVERATROL],37.9 µg/mL,–,17.1 µg/mL,39.1%
VITAMIN E [listing 1 of 2 here],> 50 µg/mL,–,9.4 µg/mL,–
VITAMIN E [listing 2 of 2 here],–,–,–,61.2%
